Activity calls are given as the source filed them. No cut-off for these calls is given here.
Tests used:
[1] = system: Cerebral cortex; assay: Effect on respiratory control ratio in C57BL/6 mouse cerebral cortex mitochondria at 2 uM (reference value: 5.3)
[2] = system: MC65; assay: Effect on mitochondrial membrane potential in human MC65 cells at 0.3 to 1 uM incubated for 48 hrs by flow cytometry; type: functional, cell-based; conditions: dose microM 0.3-1, time 48.0 hrs
[3] = system: Mus musculus; assay: Effect on respiratory control ratio in 5 months old transgenic AD mouse model in presence of pyruvate and malate at 50 mg/kg, po dosed 5 times/week for 2 weeks (4.1 +/- 0.7); type: functional
[4] = organism: Mus musculus; assay: Inhibition of mitochondrial complex 1 in permeabilized mouse brain mitochondria assessed as reduction in ROS production at 2 to 6 uM incubated for 1 hr in presence of NADH by Amplex Red and horseradish peroxidase based assay; conditions: dose microM 2-6, time 1.0 hrs
In short: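 Permeabilized mouse brain mitochondria (0.1 mg protein/ml) were pretreated with compound for 1 h at 30 °C. H2O2 release was triggered with NADH (10 μM) and detected by Amplex Red (50 μM) oxidation with HRP (0.1 U/ml) at Ex/Em 530/590 nm. Output was calibrated against an H2O2 standard curve (linear to 2 μM). N=6, mean ± SEM, Student t-test.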

[5] = system: MC65; assay: Inhibition of mitochondrial complex 1 in human MC65 cells assessed as inhibition of ROS production incubated for 48 hrs by mitoSOX fluorescence based flow cytometry; type: cell-based
In short: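 MC65 cells in Opti-MEM (1.6×10^6/well) incubated with compound at 37 °C for 48 h, with or without tetracycline. Collected into HBSS and stained with mitoSOX (2.5 μM) 20 min at 37 °C. Washed twice, then mean fluorescence intensity read by flow cytometry.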

[6] = system: SH-SY5Y; assay: Inhibition of mitochondrial complex 1 in human SH-SY5Y cells assessed as inhibition of MPP+-induced mitochondrial depolarization in presence of 10 uM NAC incubated for 24 hrs by fluorescence based assay; type: cell-based
In short: (§1)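 SH-SY5Y cells (4×10^5/well) treated with compound, NAC (10 μM) or trolox (10 μM) plus MPP+ (30 μM) for 24 h. TMRM added at 100 nM final for 30 min. Cells trypsinized, resuspended in PBS and read by flow cytometry.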

[7] = system: Cortical neuron; assay: Inhibition of mitochondrial complex 1 in mouse cortical neurons assessed as inhibition of MPP+-induced mitochondrial depolarization incubated for 24 hrs by fluorescence based assay
In short: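 Primary cortical neurons from E15.5 C57BL/6J embryos (DIV 14; 5×10^4 cells/well) were given compound plus MPP+ for 24 h. They were then loaded with TMRM (1 μM final, 30 min) and washed twice with PBS. Dye was released with 50% DMSO/0.5% Triton in water and read at Ex/Em 548/574 nm.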

[8] = system: SH-SY5Y; assay: Inhibition of mitochondrial complex 1 in human SH-SY5Y cells assessed as inhibition of MPP+-induced mitochondrial depolarization in presence of 10 uM trolox incubated for 24 hrs by fluorescence based assay; type: cell-based
In short: as §1

[9] = system: Cortical neuron; assay: Inhibition of mitochondrial complex 1 in mouse cortical neurons assessed as inhibition of rotenone-induced ROS production by measuring ROS production rate at 1 uM incubated for 12 hrs by mitoSOX fluorescence based flow cytometry (Rvb =3.3 RFU/min)
[10] = system: Mus musculus; assay: Effect on respiratory control ratio in 5 months old transgenic AD mouse model in presence of succinate at 50 mg/kg, po dosed 5 times/week for 2 weeks (2.5 +/- 0. 2); type: functional
[11] = Inhibition of mitochondrial complex 1 in 5 months old transgenic AD mouse model assessed as suppression of maximal rate of ADP-stimulated respiration of pyruvate at 50 mg/kg, po dosed 5 times/week for 2 weeks; type: functional; conditions: 336 h
[12] = system: MC65; assay: Inhibition of mitochondrial complex 1 in human MC65 cells assessed as inhibition of antimycin A-induced ROS production at 1 to 3 uM incubated for 12 hrs by mitoSOX fluorescence based flow cytometry; type: cell-based; conditions: dose microM 1-3, time 12.0 hrs
[13] = system: Cerebral cortex; assay: Effect on ADP/O ratio in C57BL/6 mouse cerebral cortex mitochondria at 2 uM (reference value: 2.9)
[14] = system: Mus musculus; assay: Inhibition of mitochondrial complex 1 in 10 months old transgenic AD mouse model assessed as suppression of state 3 respiration of pyruvate at 50 mg/kg, po QD for 8 weeks; type: functional, organism-based
[15] = Effect on ADP/O ratio in 5 months old transgenic AD mouse model in presence of succinate at 50 mg/kg, po dosed 5 times/week for 2 weeks (1.4 +/- 0.1); type: functional
[16] = system: Mus musculus; assay: Inhibition of mitochondrial complex 1 in 5 months old transgenic AD mouse model assessed as suppression of state 3 respiration of pyruvate at 50 mg/kg, po dosed 5 times/week for 2 weeks; type: functional, organism-based
[17] = system: Mus musculus; assay: Effect on respiratory control ratio in 5 months old transgenic AD mouse model at 50 mg/kg, po dosed 5 times/week for 2 weeks; type: functional, organism-based
[18] = Effect on ADP/O ratio in 5 months old transgenic AD mouse model in presence of pyruvate and malate at 50 mg/kg, po dosed 5 times/week for 2 weeks (2.6 +/- 0.2); type: functional
[19] = organism: Mus musculus; assay: Inhibition of mitochondrial complex 2 in C57BL/6 mouse cerebral cortex mitochondria assessed as modulation of maximal rate of ADP-stimulated respiration of succinate at 2 uM
[20] = system: SH-SY5Y; assay: Inhibition of mitochondrial complex 1 in human SH-SY5Y cells assessed as inhibition of MPP+-induced mitochondrial depolarization incubated for 24 hrs by fluorescence based assay; type: cell-based
In short: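 SH-SY5Y cells (4×10^5 per well) were co-treated with compound and MPP+ (30 μM) for 24 h at 37 °C. TMRM was then added to 100 nM final for 30 min. Cells were trypsinized, pelleted, resuspended in PBS, and membrane potential fluorescence was read by flow cytometry.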

[21] = Inhibition of mitochondrial complex 1 in 10 months old transgenic AD mouse model assessed as suppression of maximal rate of ADP-stimulated respiration of pyruvate at 50 mg/kg, po QD for 8 weeks; type: functional; conditions: 1344 h
[22] = organism: Mus musculus; assay: Inhibition of mitochondrial complex 1 in C57BL/6 mouse cerebral cortex mitochondria assessed as reduction in ETC enzymatic activity at 2 uM relative to control
In short: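 Detergent-solubilized mouse brain mitochondria (N=6) treated with 2 μM compound, then electron transport chain enzyme activities determined.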

[23] = system: Mus musculus; assay: Effect on ADP/O ratio in 5 months old transgenic AD mouse model at 50 mg/kg, po dosed 5 times/week for 2 weeks; type: functional, organism-based
[24] = organism: Mus musculus; assay: Inhibition of mitochondrial complex 1 in C57BL/6 mouse cerebral cortex mitochondria assessed as modulation of maximal rate of ADP-stimulated respiration of pyruvate at 2 uM
In short: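 Mitochondria isolated from C57BL/6 mouse cerebral cortex (N=6) with vehicle or 2 μM compound. Oxygen consumption measured by Clark-type electrode at 30 °C with pyruvate/malate (20/5 mM) or succinate (20 mM). ADP-stimulated (state 3) and state 4 rates recorded; RCR taken as state 3/state 4, with ADP/O also derived.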

[25] = system: MC65; assay: Effect on ATP content in human MC65 cells at 0.1 to 1 uM incubated for 48 hrs; type: functional, cell-based; conditions: dose microM 0.1-1, time 48.0 hrs
[26] = system: MC65; assay: Inhibition of mitochondrial complex 1 in human MC65 cells assessed as inhibition of rotenone-induced ROS production by measuring ROS production rate at 1 uM incubated for 12 hrs by mitoSOX fluorescence based flow cytometry (reference value: 8.3 RFU/min)

## COc1ccc2[nH]cc(CCNC(=O)CC(=O)CCc3ccc(O)cc3)c2c1
[1]
  Ratio: 4.7
[2]
  Activity: inactive
[3]
  Ratio: 4.2
[4]
  inhibition: Active
[5]
  inhibition: Dose-dependent effect
[6]
  inhibition: Active
[7]
  inhibition: Dose-dependent effect
[8]
  inhibition: Active
[9]
  Activity: 2 RFU/min
[10]
  Ratio: 2.7
[11]
  inhibition in vivo at 50 mg/kg: 9%
[12]
  inhibition: inactive
[13]
  Ratio: 3.1
[14]
  inhibition: Active
[15]
  Ratio: 1.3
[16]
  inhibition: Active
[17]
  Activity: inactive
[18]
  Ratio: 2.6
[19]
  inhibition: inactive
[20]
  inhibition: Dose-dependent effect
[21]
  inhibition in vivo at 50 mg/kg: 25%
[22]
  inhibition: 20%
[23]
  Activity: inactive
[24]
  inhibition: Active
[25]
  Activity: inactive
[26]
  Activity: 5.8 RFU/min

— ChEMBL document CHEMBL4665824, “Characterization and Discovery of a Selective Small-Molecule Modulator of Mitochondrial Complex I Targeting a Unique Binding Site” (J Med Chem, 2020)
